Laboratory results taken from ChEMBL document CHEMBL4152389, “Discovery of Novel, Drug-Like Ferroptosis Inhibitors with in Vivo Efficacy” (J Med Chem, 2018).
Values after ≈ are worked out from the molar mass of the structure shown. One block for each molecule: values may come before it. Active and inactive are the calls of the source. The rule behind the calls is not given here.

Experiments:
[1] = Kinetic solubility in PBS at pH 7.4 after 2 hrs by turbidimetric method; type: physicochemical; settings: read-out: Kinetic_solubility
Outline: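 Kinetic solubility by turbidity (UV/VIS reading); final compound 3.125–200 μM, from 4 μL DMSO solution in 196 μL 10 mM PBS pH 7.4.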

IMR-32 [2] = assay: Inhibition of erastin-induced ferroptosis in human IMR32 cells preincubated for 1 hr followed by erastin stimulation and measured after 13 hrs by sytox green-based fluorescence assay; type: functional, cell-based
Outline: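 IMR-32 neuroblastoma cells seeded at 25,000/well, next day pretreated 1 h in triplicate with 1/3 dilution series (5 μM to 0.68 nM) plus Sytox Green 1.6 μM, then erastin 10 μM.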

[3] = Intrinsic clearance in mouse liver microsomes at 50 uM after 15 mins to 24 hrs by LC/MS/MS analysis; type: ADME, microsome; settings: read-out: CLH
Outline: (§1)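 Intrinsic clearance calculated from measured microsomal half-life in human, mouse or rat liver microsomes, accounting for protein concentration and incubation volume with species-specific parameters.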

[4] = Metabolic stability in rat plasma assessed as compound recovery at 50 uM after 6 hrs by LC/MS/MS analysis; type: ADME, cell-free; settings: read-out: Drug recovery
Outline: (§2)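 Compound incubated in human, rat or mouse plasma; percentage of remaining parent compound determined after 6 h.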

[5] = Metabolic stability in human plasma assessed as compound recovery at 50 uM after 6 hrs by LC/MS/MS analysis; type: ADME, cell-free; settings: read-out: Drug recovery; outline: as §2
[6] = Metabolic stability in mouse plasma assessed as compound recovery at 50 uM after 6 hrs by LC/MS/MS analysis; type: ADME, cell-free; settings: read-out: Drug recovery; outline: as §2
[7] = Intrinsic clearance in human liver microsomes at 50 uM after 15 mins to 24 hrs by LC/MS/MS analysis; type: ADME, microsome; settings: read-out: CLH; outline: as §1
[8] = Intrinsic clearance in rat liver microsomes at 50 uM after 15 mins to 24 hrs by LC/MS/MS analysis; type: ADME, microsome; settings: read-out: CLH; outline: as §1
Mus musculus [9] = assay: In vivo inhibition of iron sulphate-induced ferroptosis in C57BL/6N mouse assessed as LDH levels in plasma at 20 umol/kg, iv administered 15 mins prior to acute iron poisoning and measured after 2 hrs (reference value: 3572 +/- 185 U/L); type: functional
IMR-32 [10] = assay: Inhibition of ferrous ammonium sulphate-induced ferroptosis in human IMR32 cells preincubated for 1 hr followed by ferrous ammonium sulphate stimulation and measured after 13 hrs by sytox green-based fluorescence assay
Mus musculus [11] = assay: Toxicity in wild type mouse assessed as AST levels in plasma at 20 umol/kg, ip administered daily for 4 weeks measured at day 28 (reference value: 110 +/- 8 U/L); type: organism-based; settings: in vivo, 672 h
Mus musculus [12] = assay: Toxicity in wild type mouse assessed as CK levels in plasma at 20 umol/kg, ip administered daily for 4 weeks measured at day 28 (reference value: 1501 +/- 196 U/L); type: organism-based; settings: in vivo, 672 h
Mus musculus [13] = assay: Toxicity in wild type mouse assessed as creatinine levels in plasma at 20 umol/kg, ip administered daily for 4 weeks measured at day 28 (reference value: <0.2 mg/dl); type: organism-based; settings: in vivo, 672 h
Mus musculus [14] = assay: Toxicity in wild type mouse assessed as relative gain in body weight at 20 umol/kg, ip administered daily for 4 weeks measured during compound dosing (reference value: 14.8 +/- 3.4%); type: organism-based; settings: in vivo, 672 h
Mus musculus [15] = assay: Toxicity in wild type mouse assessed as urea levels in plasma at 20 umol/kg, ip administered daily for 4 weeks measured at day 28 (reference value: 42 +/- 2 mg/dl); type: organism-based; settings: in vivo, 672 h
[16] = Plasma concentration in Wistar rat at 5 mg/kg, iv after 0.083 to 24 hrs by UPLC-MS analysis; type: ADME, organism-based; settings: in vivo
Outline: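 Single iv 5 mg/kg to three male Wistar rats; blood sampled at 0.083, 0.25, 0.5, 1, 2, 4 and 24 h; plasma drug measured by UPLC–tandem quadrupole MS, detection limit 53.1 ng/mL.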

Mus musculus [17] = assay: Toxicity in wild type mouse assessed as LDH levels in plasma at 20 umol/kg, ip administered daily for 4 weeks measured at day 28 (reference value: 227 +/- 18 U/L); type: organism-based; settings: in vivo, 672 h
Mus musculus [18] = assay: Toxicity in wild type mouse assessed as troponin levels in plasma at 20 umol/kg, ip administered daily for 4 weeks measured at day 28 (reference value: 0.041 +/- 0.005 ug/l); type: organism-based; settings: in vivo, 672 h
Mus musculus [19] = assay: Toxicity in wild type mouse assessed as ALT levels in plasma at 20 umol/kg, ip administered daily for 4 weeks measured at day 28 (reference value: <25 U/L); type: organism-based; settings: in vivo, 672 h
Mus musculus [20] = assay: Toxicity in wild type mouse assessed as body temperature at 20 umol/kg, ip administered daily for 4 weeks measured during compound dosing (reference value: 37 +/- 0.6 degreeC); type: organism-based; settings: in vivo, 672 h
[21] = Half life in human liver microsomes at 10 uM in presence of NADPH regenerating system by LC/MS/MS analysis; type: ADME, microsome
Outline: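 Incubation with human liver microsomes; metabolism by CYP450 and other NADP-dependent enzymes monitored and expressed as half-life (h).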

SMILES: CN(C)CCNS(=O)(=O)c1ccc(NC2CCCCC2)c(NCc2ccncc2)c1
solubility kinetic at 2 h [1]: > 200 µM | IC50 (IMR-32 [2]): 1560 nM

SMILES: O=S(=O)(NCCN1CCOCC1)c1ccc(NC2CCCCC2)c(NCc2ccccc2)c1
CLint scaled at 50 µM [3]: 1220 mL/min/kg | solubility kinetic at 2 h [1]: 50 to 100 µM (≈ 23.6 to 47.3 µg/mL) | remaining at 6 h, 50 µM [4]: 100% | remaining at 6 h, 50 µM [5]: 100% | IC50 (IMR-32 [2]): 24 nM | remaining at 6 h, 50 µM [6]: 100% | CLint scaled at 50 µM [7]: 22.6 mL/min/kg | CLint scaled at 50 µM [8]: 326 mL/min/kg

SMILES: Cl.O=S(=O)(NCCN1CCNCC1)c1ccc(NC2CCCCC2)c(NCc2ccccc2)c1
Activity (Mus musculus [11]): 123 U/L | Activity (Mus musculus [12]): 1865 U/L | Activity (Mus musculus [13]): < 0.2 mg/dL | CLint scaled at 50 µM [3]: 18 mL/min/kg | solubility kinetic at 2 h [1]: > 200 µM | remaining at 6 h, 50 µM [4]: 85.8% | remaining at 6 h, 50 µM [5]: 84.2% | IC50 (IMR-32 [2]): 10 nM | remaining at 6 h, 50 µM [6]: 100% | CLint scaled at 50 µM [7]: 1.1 mL/min/kg | Activity (Mus musculus [14]): 10.4% | Activity (Mus musculus [15]): 43 mg/dL | Cp [16]: < 53.1 ng/mL | CLint scaled at 50 µM [8]: 3.4 mL/min/kg | Activity (Mus musculus [9]): 2346 U/L | Activity (Mus musculus [17]): 263 U/L | inhibition (IMR-32 [10]): Active | Activity (Mus musculus [18]): 0.044 µg/L | Activity (Mus musculus [19]): < 25 U/L | T (Mus musculus [20]): 37 °C

SMILES: CN1CCN(CCNS(=O)(=O)c2ccc(NC3CCCCC3)c(NCc3ccncc3)c2)CC1
solubility kinetic at 2 h [1]: > 200 µM | IC50 (IMR-32 [2]): 1520 nM

SMILES: CN(C)CCNS(=O)(=O)c1ccc(NC2CCCCC2)c(NCc2ccccc2)c1
solubility kinetic at 2 h [1]: > 200 µM | IC50 (IMR-32 [2]): 554 nM

SMILES: O=S(=O)(NCCN1CCOCC1)c1ccc(NC2CCCCC2)c(NCc2ccncc2)c1
solubility kinetic at 2 h [1]: > 200 µM | IC50 (IMR-32 [2]): 191 nM

SMILES: Cl.O=S(=O)(NCCN1CCNCC1)c1ccc(NC2CCCCC2)c(NCc2ccncc2)c1
solubility kinetic at 2 h [1]: > 200 µM | IC50 (IMR-32 [2]): 442 nM

SMILES: COCCNS(=O)(=O)c1ccc(NC2CCCCC2)c(NCc2ccccc2)c1
solubility kinetic at 2 h [1]: 25 to 50 µM (≈ 10.4 to 20.9 µg/mL) | IC50 (IMR-32 [2]): 22 nM

SMILES: COCCNS(=O)(=O)c1ccc(NC2CCCCC2)c(NCc2ccncc2)c1
solubility kinetic at 2 h [1]: > 200 µM | IC50 (IMR-32 [2]): 97 nM

SMILES: CN1CCN(CCNS(=O)(=O)c2ccc(NC3CCCCC3)c(NCc3ccccc3)c2)CC1
solubility kinetic at 2 h [1]: > 200 µM | IC50 (IMR-32 [2]): 1070 nM

More lines, main results first:

solubility kinetic at 2 h [1]: > 200 µM
SMILES: CN(C)CCNS(=O)(=O)c1ccc(NC2CCCCC2)c(N)c1
IC50 (IMR-32 [2]): 160 nM

CLint scaled at 50 µM [3]: 4.8 mL/min/kg | solubility kinetic at 2 h [1]: > 200 µM | remaining at 6 h, 50 µM [4]: 100% | remaining at 6 h, 50 µM [5]: 100% | remaining at 6 h, 50 µM [6]: 100% | CLint scaled at 50 µM [7]: 1.3 mL/min/kg | CLint scaled at 50 µM [8]: 27.4 mL/min/kg
SMILES: Cl.NCCNS(=O)(=O)c1ccc(NC2CCCCC2)c(NCc2ccccc2)c1
IC50 (IMR-32 [2]): 12 nM | Activity (Mus musculus [9]): 2293 U/L | inhibition (IMR-32 [10]): Active

solubility kinetic at 2 h [1]: > 200 µM
SMILES: COCCNS(=O)(=O)c1ccc(NC2CCCCC2)c(N)c1
IC50 (IMR-32 [2]): 492 nM

solubility kinetic at 2 h [1]: > 200 µM
SMILES: Nc1cc(S(=O)(=O)NCCN2CCOCC2)ccc1NC1CCCCC1
IC50 (IMR-32 [2]): 448 nM

solubility kinetic at 2 h [1]: > 200 µM
SMILES: Cl.Nc1cc(S(=O)(=O)NCCN2CCNCC2)ccc1NC1CCCCC1
IC50 (IMR-32 [2]): 296 nM

solubility kinetic at 2 h [1]: > 200 µM
SMILES: CNCCNS(=O)(=O)c1ccc(NC2CCCCC2)c(N)c1.Cl
IC50 (IMR-32 [2]): 214 nM

solubility kinetic at 2 h [1]: 100 to 200 µM
SMILES: Cl.NCCNS(=O)(=O)c1ccc(NC2CCCCC2)c(NCc2ccncc2)c1
IC50 (IMR-32 [2]): 112 nM

solubility kinetic at 2 h [1]: > 200 µM
SMILES: Cl.NCCNS(=O)(=O)c1ccc(NC2CCCCC2)c(N)c1
IC50 (IMR-32 [2]): 306 nM

CLint scaled at 50 µM [3]: 139 mL/min/kg | solubility kinetic at 2 h [1]: > 200 µM | remaining at 6 h, 50 µM [4]: 65.8% | remaining at 6 h, 50 µM [5]: 90.3% | remaining at 6 h, 50 µM [6]: 100% | CLint scaled at 50 µM [7]: 1.7 mL/min/kg | CLint scaled at 50 µM [8]: 161 mL/min/kg
SMILES: CNCCNS(=O)(=O)c1ccc(NC2CCCCC2)c(NCc2ccccc2)c1.Cl
IC50 (IMR-32 [2]): 3 nM | Activity (Mus musculus [9]): 2093 U/L | inhibition (IMR-32 [10]): Active

solubility kinetic at 2 h [1]: > 200 µM
SMILES: CNCCNS(=O)(=O)c1ccc(NC2CCCCC2)c(NCc2ccncc2)c1.Cl
IC50 (IMR-32 [2]): 157 nM

solubility kinetic at 2 h [1]: > 200 µM | remaining at 6 h, 50 µM [4]: 1.1% | remaining at 6 h, 50 µM [5]: 47.3% | remaining at 6 h, 50 µM [6]: 0% | half-life at 10 µM [21]: 6.54 min
SMILES: CCOC(=O)c1ccc(NC2CCCCC2)c(N)c1
IC50 (IMR-32 [2]): 33 nM | Activity (Mus musculus [9]): 2898 U/L | inhibition (IMR-32 [10]): Active

solubility kinetic at 2 h [1]: > 200 µM
SMILES: CN1CCN(CCNS(=O)(=O)c2ccc(NC3CCCCC3)c(N)c2)CC1
IC50 (IMR-32 [2]): 236 nM
